Among the data in ChEMBL document CHEMBL4387779, “Design and synthesis of 4β-Acetamidobenzofuranone-podophyllotoxin hybrids and their anti-cancer evaluation” (Bioorg Med Chem Lett, 2019) are IC50 values, retold here.

In general, IC50 refers to the concentration that gives 50% inhibition.

What all share (assay type): functional, cell-based
One experiment deals with MCF7. Nature of the experiment: Cytotoxicity against human MCF7 cells after 24 hrs by MTT assay. The conditions noted are these: MCF7, 24 h. The essentials: (§1)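 Cells seeded at 1×10⁴ per well in complete medium and held 18 h at 37 °C, 5% CO₂. Medium then replaced with fresh medium containing test compounds or etoposide at 0.5, 1 and 2 μM, incubated 24 h at 37 °C. MTT dye added for 2 h, formazan solubilized in extraction buffer, absorbance read at 570 nm. Values mean±SD, three experiments in triplicate.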

Another experiment concerns DU-145. Nature of the experiment: Cytotoxicity against human DU145 cells after 24 hrs by MTT assay. To be noted: DU-145, 24 h. The essentials: as §1
(Formazan colour is commonly taken as a measure of viable cells.)

The subject of a further experiment is MDA-MB-231. Description: Cytotoxicity against human MDA-MB-231 cells after 24 hrs by MTT assay. To be noted: MDA-MB-231, 24 h. The essentials: as §1
A further experiment has as its system A549. Nature of the experiment: Cytotoxicity against human A549 cells after 24 hrs by MTT assay. The conditions noted are these: A549, 24 h. The essentials: as §1

SMILES strings stand for the structures.

As to `COc1cc([C@@H]2c3cc4c(cc3[C@@H](NC(=O)COc3ccc(/C=C5\Oc6c(OC)cccc6C5=O)cc3)[C@H]3COC(=O)[C@H]23)OCO4)cc(OC)c1OC`, the IC50 in the experiment with MCF7 worked out at 1980 nM; with DU-145 it was 2090 nM; with MDA-MB-231, 1680 nM; with A549 it was 1560 nM.

As for `COc1ccc(/C=C2\Oc3ccccc3C2=O)cc1OCC(=O)N[C@@H]1c2cc3c(cc2[C@@H](c2cc(OC)c(OC)c(OC)c2)[C@H]2C(=O)OC[C@@H]21)OCO3`, the IC50 is 6230 nM in the experiment with MCF7, 2550 nM with DU-145, 8230 nM in the experiment with MDA-MB-231 and 7230 nM with A549.

On to `COc1cc([C@@H]2c3cc4c(cc3[C@@H](NC(=O)COc3ccc(/C=C5\Oc6ccccc6C5=O)cc3)[C@H]3COC(=O)[C@H]23)OCO4)cc(OC)c1OC`, for which the IC50 is 130 nM with MCF7, 970 nM in the experiment with DU-145, 450 nM in the experiment with MDA-MB-231 and 100 nM with A549.

For `COc1cc(/C=C2\Oc3ccccc3C2=O)ccc1OCC(=O)N[C@@H]1c2cc3c(cc2[C@@H](c2cc(OC)c(OC)c(OC)c2)[C@H]2C(=O)OC[C@@H]21)OCO3`, the 50% inhibitory concentration (IC50) in the experiment on MCF7 came out at 4510 nM; in the experiment on DU-145, 3820 nM; in the experiment with A549 it was 2750 nM.

Take `COc1cc(/C=C2\Oc3c(OC)cccc3C2=O)ccc1OCC(=O)N[C@@H]1c2cc3c(cc2[C@@H](c2cc(OC)c(OC)c(OC)c2)[C@H]2C(=O)OC[C@@H]21)OCO3`: the half-maximal inhibitory concentration (IC50) with MCF7 was 2350 nM; in the experiment on DU-145, 3980 nM; with MDA-MB-231 it was 2600 nM; in the experiment with A549, 2990 nM.

As to `COc1cc([C@@H]2c3cc4c(cc3[C@@H](NC(=O)COc3c(OC)cc(/C=C5\Oc6c(OC)cccc6C5=O)cc3OC)[C@H]3COC(=O)[C@H]23)OCO4)cc(OC)c1OC`, the half-inhibitory concentration (IC50) with MCF7 came out at 230 nM; with DU-145, 1220 nM; in the experiment on MDA-MB-231 it was 870 nM; with A549, 1450 nM.

Take `COc1ccc(/C=C2\Oc3c(OC)cccc3C2=O)cc1OCC(=O)N[C@@H]1c2cc3c(cc2[C@@H](c2cc(OC)c(OC)c(OC)c2)[C@H]2C(=O)OC[C@@H]21)OCO3`: the IC50 in the experiment on MCF7 is 1870 nM; in the experiment with DU-145, 2330 nM; in the experiment with MDA-MB-231, 2180 nM.

On to `COc1cc([C@@H]2c3cc4c(cc3[C@@H](O[C@@H]3O[C@@H]5CO[C@@H](C)O[C@H]5[C@H](O)[C@H]3O)[C@H]3COC(=O)[C@H]23)OCO4)cc(OC)c1O` [ETOPOSIDE], for which the IC50 was found to be 2110 nM in the experiment with MCF7 and 1970 nM in the experiment with DU-145.
